The values below come from PMC5147544 (Science signaling, 2016).

For assay [1], the target named is mouse hypothalamic membranes (Mus musculus, UniProt P30731). Put plainly: Displacement of [125I]Tyr-rPEN binding in mouse hypothalamic membranes. Particulars: [125I]Tyr-rPEN 3 nM, membranes 30 μg, peptide 0 to 10 μM; Fig. 1C. Background: Loss of bound radioactivity is the signal in a displacement assay; it reports binding, not function.
Assay [2] concerns the target endogenous mouse GPR83 in brain (hypothalamus, hippocampus, PVN) (mouse (endogenous in hypothalamus, hippocampus)) (UniProt P30731). Kind of assay: radioligand binding.
For assay [3] the following is noted: intracerebroventricular administration; cited from earlier work.
Another assay deals with Neuro2A cells (Mus musculus, UniProt P30731). Kind of assay: Neurite outgrowth assay. The format is cell-based. Particulars: 1 μM peptide, 16 to 20 hours at 37°C, protease inhibitor cocktail; Fig. 3A. A digest of the protocol:
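Neuro2A cells were plated on poly-L-lysine, 20,000 per well, in 10% FBS medium. Next day, in serum-free medium, cells got 1 μM peptide or vehicle with protease inhibitors for 16–20 h at 37°C. Sequential 40× images covered ~300–500 cells, with repeats on different days. Blinded scoring: a cell counted positive if its neurite was longer than twice the cell diameter.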

In assay [4] the target is T1, hGPR83 (Homo sapiens, UniProt Q9NYM4). Put plainly: Displacement of [125I]Tyr-rPEN binding to CHO hGPR83 cell membranes. To be noted: Fig. 4D. The essentials: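 Membranes were prepared from CHO cells expressing untagged hGPR83 by homogenising in ice-cold 20 mM tris-Cl, 250 mM sucrose, 2 mM EGTA, 1 mM MgCl₂ (pH 7.4), then spinning at 27,000g. Membranes (50 μg) were incubated 1 h at 37°C in 50 mM tris-Cl (pH 7.4) plus protease inhibitors with 3 nM [¹²⁵I]Tyr-rPEN and competitor peptide (0 to 10 μM). Samples were filtered on GF/B, washed three times with ice-cold buffer and counted by scintillation.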

Assay [5] concerns the target T1, hGPR83. Kind of assay: [35S]GTPγS binding in membranes from CHO hGPR83 cells. To be noted: membranes 20 μg; Fig. 4E. The format is biochemical. The essentials: (§1)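 Membranes (20 μg) were incubated 1 h at 30°C with peptide (0 to 1 μM final), 2 mM GDP and 0.5 nM [³⁵S]GTPγS. Buffer was 50 mM Hepes, 5 mM MgCl₂, 100 mM NaCl, 1 mM EDTA (pH 7.4) with protease inhibitors. Nonspecific binding was taken with 10 μM cold GTPγS, and basal as GDP without ligand. Samples were filtered on GF/B, washed three times with ice-cold 50 mM tris-Cl and counted by scintillation.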

Assay [6] is described as follows: [35S]GTPγS binding in membranes from control CHO cells. The format is biochemical, Chinese hamster. Particulars: membranes 20 μg, CHO alone; Fig. 4E. A digest of the protocol: as §1
For orientation: GTPγS resists hydrolysis and so accumulates on activated G proteins.

T1 sequence (Q9NYM4 17-423): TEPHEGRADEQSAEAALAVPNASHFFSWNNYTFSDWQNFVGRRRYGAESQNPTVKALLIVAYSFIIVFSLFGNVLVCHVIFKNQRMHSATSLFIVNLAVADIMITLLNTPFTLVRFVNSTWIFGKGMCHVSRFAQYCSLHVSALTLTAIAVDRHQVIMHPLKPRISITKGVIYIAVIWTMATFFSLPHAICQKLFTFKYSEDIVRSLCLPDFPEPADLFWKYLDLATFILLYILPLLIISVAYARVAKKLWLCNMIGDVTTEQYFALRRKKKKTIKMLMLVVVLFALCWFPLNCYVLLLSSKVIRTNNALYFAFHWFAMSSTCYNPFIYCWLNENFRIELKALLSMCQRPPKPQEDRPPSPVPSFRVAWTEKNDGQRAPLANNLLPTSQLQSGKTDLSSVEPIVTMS
Chain of Neuro2A cells (P30731 18-423): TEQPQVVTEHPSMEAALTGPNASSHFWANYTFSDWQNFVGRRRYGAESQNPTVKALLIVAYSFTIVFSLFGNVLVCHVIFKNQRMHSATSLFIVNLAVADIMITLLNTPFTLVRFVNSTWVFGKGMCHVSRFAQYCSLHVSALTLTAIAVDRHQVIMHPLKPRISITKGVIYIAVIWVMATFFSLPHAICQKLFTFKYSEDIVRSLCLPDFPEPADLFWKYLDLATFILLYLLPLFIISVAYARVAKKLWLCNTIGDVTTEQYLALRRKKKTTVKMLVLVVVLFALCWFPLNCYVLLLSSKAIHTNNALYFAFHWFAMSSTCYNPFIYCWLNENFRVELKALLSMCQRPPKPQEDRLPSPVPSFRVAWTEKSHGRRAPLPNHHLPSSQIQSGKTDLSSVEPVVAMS
Chain of endogenous mouse GPR83 in brain (hypothalamus, hippocampus, PVN) (mouse (endogenous in hypothalamus, hippocampus)) (P30731 18-423): as above
Chain of mouse hypothalamic membranes (P30731 18-423): as above

On to LENPSPQAPA [rlittleLEN], for which the “competition for [125I]Tyr-rPEN binding” value in assay [1] is reported as “did not compete for binding”.
By Kd is commonly meant a measure of binding affinity in units of concentration. In assay [2], “N-terminally tyrosinated, radioiodinated rat PEN (peptide)” registered an equilibrium dissociation constant (Kd) of 8 nM.
Regarding “PEN: proSAAS-derived peptide PEN, species form not stated at this place (AADHDVGSELPPEGVLGALLRV; PEN; UniProt Q9UHG2 221-242, looked up)”, the “effect on food intake” value in assay [3] is “did not elicit a significant effect”.
As for “bigLEN: proSAAS-derived peptide bigLEN, species form not stated at this place (LETPAPQVPARRLLPP; Big LEN; UniProt Q9UHG2 245-260, looked up)”, the “effect on food intake” value in assay [3] is recorded as “did not elicit a significant effect”.
For “mbigLEN: mouse bigLEN, proSAAS-derived neuropeptide that activates GPR171 (LENPSPQAPARRLLPP; Big LEN; UniProt Q9QXV0 243-258, looked up)”, the number of neurites result in the assay with Neuro2A cells is “significantly increased”.
With neuropeptide Y [NPY], the “displacement of [125I]Tyr-rPEN” value is listed as ~ 20% with hGPR83 [4] (10 μM NPY, not significant (one-way ANOVA, P = 0.37)) and “did not displace” with hGPR83 [4] (NPY at concentrations below 1 μM, [125I]Tyr-rPEN 3 nM, membranes 50 μg). Further, the GTPγS binding result (with hGPR83 [5]; in assay [6]) was “small increase” throughout.
For “rSAAS: rat SAAS, proSAAS-derived peptide (ARPVKEPRSLSAASAPLAETSTPLRL; Big SAAS; UniProt Q9QXU9 34-59, looked up)”, the number of neurites entry with Neuro2A cells was “significantly increased”.
